Mdm2-MdmX inh = inhibitors of human Mdm2-MdmX association, primary screen, cell-based, luminescence, split luciferase, SaOS-2, uHTS; Protein Mdm4 (Homo sapiens) + E3 ubiquitin-protein ligase Mdm2 (Homo sapiens), …; SaOS-2 split-luciferase Mdm2/MdmX complementation; inhibition, % at 8 µM; 330,000 tested, 3% active; AID 485346, 2010;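 active = inhibition of at least 50% at 8 µM in the primary screen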
XBP1 UPR activ = activators of adaptive XBP1 UPR arm, primary screen, cell-based, CHO-XBP1 luciferase reporter, luminescence, uHTS; IRE1-XBP1 UPR activation; percent of tunicamycin response, DMSO as zero; activation, % at 20 µM; 330,000 tested, 0.33% active; AID 463104, 2010;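 active = versus positive control, 20 µM dose yields 30% or more activation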
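incubation = overnight seeding at 37 °C, 6 h compound treatment at 37 °C | assay system = CHO-XBP1 cells stably carrying IRE1-XBP1-driven luciferase reporter | input = 1000 cells per well | detection = luciferase luminescence | dosing = single point, 20 µM final compound, 1% DMSO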
CHOP UPR activ = activators of apoptotic CHOP UPR arm, primary screen, cell-based, CHO-CHOP luciferase reporter, luminescence, uHTS. activation, % at 10 µM. 330,000 tested, 0.34% active. UPR activation; percent of tunicamycin response over DMSO baseline;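 active = at 10 µM dose, activation of 40% or more, normalized to positive control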
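Test system: CHO-CHOP cells, stable luciferase reporter of PERK-eIF2a-CHOP signalling | Quantity: 500 CHO-CHOP cells per well | Buffer or medium: F12 plus 10% serum | Compound dosing: 10 µM single point, 0.5% DMSO | Schedule: 6 h compound treatment, 37 °C | Signal: Luciferase luminescence | Control set: Tunicamycin high control, DMSO low control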
UBC13 inh = UBC13 polyubiquitin chain formation inhibitors, primary screen, biochemical, TR-FRET, uHTS; Ubiquitin-conjugating enzyme E2 N (Homo sapiens), P61088; inhibition, % at 20 µM; 330,000 tested, 0.47% active; AID 485273, 2010; in the data active = inhibition above about 45%, passing the limit was not always enough
Apaf1 inhib = inhibitors of human Apaf-1 apoptosome, primary screen, biochemical, DEVD-Rh110 fluorescence, uHTS | Apoptotic protease-activating factor 1 (Homo sapiens), O14727 | reconstituted apoptosome caspase-3 activity | inhibition, % at 20 µM | 330,000 tested, 0.71% active | AID 489030, 2010; active = inhibition of at least 40% at 20 µM
Target sequence (O14727 whole entry, looked up): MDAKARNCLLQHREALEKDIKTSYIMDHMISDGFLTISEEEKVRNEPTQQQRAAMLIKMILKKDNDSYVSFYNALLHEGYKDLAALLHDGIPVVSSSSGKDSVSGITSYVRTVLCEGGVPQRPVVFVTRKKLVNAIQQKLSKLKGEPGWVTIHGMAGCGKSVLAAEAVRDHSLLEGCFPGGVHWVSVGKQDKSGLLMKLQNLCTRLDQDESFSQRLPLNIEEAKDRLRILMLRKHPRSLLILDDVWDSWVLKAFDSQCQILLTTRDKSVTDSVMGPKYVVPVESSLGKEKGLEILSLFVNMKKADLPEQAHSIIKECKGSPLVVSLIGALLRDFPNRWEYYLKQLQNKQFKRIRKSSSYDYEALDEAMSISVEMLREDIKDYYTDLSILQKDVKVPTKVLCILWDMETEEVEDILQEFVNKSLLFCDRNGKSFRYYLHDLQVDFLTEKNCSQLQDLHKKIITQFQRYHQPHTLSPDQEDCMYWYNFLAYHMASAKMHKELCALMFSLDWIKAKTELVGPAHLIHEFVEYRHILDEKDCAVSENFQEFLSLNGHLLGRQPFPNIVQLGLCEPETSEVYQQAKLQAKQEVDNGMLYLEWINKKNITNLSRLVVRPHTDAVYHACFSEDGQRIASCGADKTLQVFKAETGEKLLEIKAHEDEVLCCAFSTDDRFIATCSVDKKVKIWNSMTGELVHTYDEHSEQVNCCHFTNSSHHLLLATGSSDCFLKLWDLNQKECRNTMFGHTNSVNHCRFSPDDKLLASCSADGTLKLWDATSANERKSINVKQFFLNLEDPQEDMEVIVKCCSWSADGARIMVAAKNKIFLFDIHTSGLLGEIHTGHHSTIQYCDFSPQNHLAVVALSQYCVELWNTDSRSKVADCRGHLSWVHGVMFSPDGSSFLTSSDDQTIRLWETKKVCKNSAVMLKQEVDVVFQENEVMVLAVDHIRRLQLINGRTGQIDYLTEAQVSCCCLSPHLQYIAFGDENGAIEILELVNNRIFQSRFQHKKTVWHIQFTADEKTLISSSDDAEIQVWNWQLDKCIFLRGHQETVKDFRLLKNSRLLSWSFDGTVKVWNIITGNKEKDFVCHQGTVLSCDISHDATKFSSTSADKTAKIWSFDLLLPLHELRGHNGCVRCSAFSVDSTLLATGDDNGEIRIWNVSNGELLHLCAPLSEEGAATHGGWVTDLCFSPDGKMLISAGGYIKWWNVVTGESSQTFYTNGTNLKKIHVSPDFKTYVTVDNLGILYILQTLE
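Material: reconstituted apoptosome with Apaf-1, cytochrome c, caspase-9, procaspase-3, dATP / Buffer or medium: pH 7.5 Hepes buffer with CHAPS, BSA, DTT / Also added: cytochrome c with DEVD-Rh110 / Schedule: compound with Apaf-1, dATP, procaspase-3 30 min, then 50 min reaction, room temperature / Technique: rhodamine 110 fluorescence at Ex 480/Em 540 nm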
Mdm2 MdmX conf = Mdm2-MdmX complex disruptors, retested hits, confirmation, luminescence, single concentration; Mdm2-MdmX binding, luminescent assay; shares compounds with Mdm2-MdmX inh; inhibition, % at 8 µM; 10,000 tested, 55% active; AID 489028, 2010; in the data active = inhibition above about 40%
Full FLuc ctr = full-length luciferase signal inhibition, confirmation, counter-screen for Mdm2/MdmX interaction inhibitor project, cell-based, single concentration, SaOS-2; SaOS-2 full-length luciferase counterscreen, luminescence; inhibition, % at 8 µM; 6,200 tested, 77% active; shares compounds with Mdm2-MdmX inh;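 active = mean inhibition at 8 µM reaching about 37%, which flags the compound as non-specific, limit read from the data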;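 note: p53-null SaOS-2 cells with luciferase driven by a doxycycline-inducible promoter; compound on cells about two nights before reading with doxycycline added after day one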
Large screens that a line does not name were inactive (follow-up assays come after a bar, where shown). In the library only some 4.1% were active in any assay of this set; here they are far more common.

Cc1nc(C)c(C(=O)OCC(=O)NCc2ccccc2)s1	none
CC(C)=CCC12Oc3cc(O)ccc3C1(O)Oc1cc(O)c([C@H]3C=C(C)CC(c4ccc(O)cc4O)[C@H]3C(=O)c3ccc(O)cc3O)c(O)c1C2=O (some centres not stated)	Mdm2-MdmX inh 68.1 | Mdm2 MdmX conf inactive
NC(=O)c1ccc(-c2nnc(Nc3ccc(S(N)(=O)=O)cc3)c3ccccc23)cc1	none
COc1ccc2[nH]c(=O)c(CN(Cc3cccs3)S(=O)(=O)c3cccc4nsnc34)cc2c1	Mdm2-MdmX inh 75 | Mdm2 MdmX conf 76 | Full FLuc ctr 45
COc1ccc(-c2cc(-c3cccs3)c(C#N)c(SCC(=O)NCc3ccco3)n2)cc1	Mdm2-MdmX inh 56 | Mdm2 MdmX conf 70 | Full FLuc ctr 52
Cc1ccc(NC(=O)c2nc[nH]c2C(=O)NCCCCCNC(=O)OC(C)(C)C)cc1	none
CNC(C)C#Cc1c(-c2cc(OC)c(OC)c(OC)c2)noc1C (configuration not stated)	none
COc1ccc(CCn2c(=N)c(C(=O)NCC3CCCO3)cc3c(=O)n4ccccc4nc32)cc1 (configuration not stated)	none
O=C(CCc1ccccc1)N/N=C/c1cc(Br)ccc1O	Mdm2-MdmX inh 71.4 | Mdm2 MdmX conf 68.7 | Full FLuc ctr inactive
CNS(=O)(=O)c1cc(-c2nnc(N3CCOCC3)c3ccccc23)ccc1C	none
Cc1ccc(-c2cc(C(=O)OCC(=O)N(C)c3c(N)n(Cc4ccccc4)c(=O)[nH]c3=O)c3ccccc3n2)o1	none
Cc1ccc(SCc2cn3cc(Cl)ccc3n2)cc1	none
COc1ccc(-c2nc(-c3ccccn3)no2)cc1	Mdm2-MdmX inh 89 | Mdm2 MdmX conf 91 | Full FLuc ctr 54
Cn1nc(C(F)(F)F)c(-c2ccc(Br)cc2)c1NC(=O)Nc1ccc(F)cc1F	Mdm2-MdmX inh 90.7 | Mdm2 MdmX conf 50.4 | Full FLuc ctr 39.4
COc1ccc(-c2nc3c(c(=O)n(C)c(=O)n3C)n2CC2CC(c3ccccc3)=NO2)cc1OC (configuration not stated)	Mdm2-MdmX inh 61 | Mdm2 MdmX conf 45 | Full FLuc ctr 89
Clc1nc(-c2ccccn2)nc2scc(-c3ccccc3)c12	Mdm2-MdmX inh 57.3 | Mdm2 MdmX conf inactive
COc1ccc(C(=O)COC(=O)c2cc(=O)[nH]c3ccccc23)c(OC)c1	none
COC(=O)N/N=C/c1cc(Br)ccc1O	none
Nc1nonc1-c1nc2ccccc2n1Cc1ccc(F)cc1Cl	Mdm2-MdmX inh 62 | Mdm2 MdmX conf 49 | Full FLuc ctr 83
Cc1cccc(C(=O)N[C@H](C(=O)Nc2ncc(C)s2)C(C)C)c1	Mdm2-MdmX inh 68 | Mdm2 MdmX conf 64 | Full FLuc ctr 99
Cc1c(N=C2N=C(NC(=O)c3ccc(F)cc3)c3ccccc32)c(=O)n(-c2ccccc2)n1C	Mdm2-MdmX inh 80.6 | Mdm2 MdmX conf inactive
CCOC(=O)c1c(C)[nH]c(C(=O)N/N=C/c2cc([N+](=O)[O-])ccc2O)c1C	Mdm2-MdmX inh 56.9 | Mdm2 MdmX conf 71.3 | Full FLuc ctr 55.3
CN1CCN(S(=O)(=O)c2ccc(SCCOc3ccccc3)nc2)CC1	none
CCCN(CCC)c1nc(-c2ccccn2)nc2ccccc12	Mdm2-MdmX inh 83, CHOP UPR activ 69 | Mdm2 MdmX conf 85 | Full FLuc ctr inactive
Cc1cc(SC#N)cc(C)c1NC(=O)CCl	Mdm2-MdmX inh 59 | Mdm2 MdmX conf 49 | Full FLuc ctr inactive
O=C(C[C@H]1C/C=C\C[C@H](NC(=O)OCC2c3ccccc3-c3ccccc32)C(=O)O[C@H](c2ccccc2)CNC1=O)N[C@H](CO)Cc1ccccc1	Mdm2-MdmX inh 78 | Mdm2 MdmX conf 47 | Full FLuc ctr 56
CCN(CC)Cc1c(O)ccc2c([N+](=O)[O-])c(C)n(-c3ccc(OC)cc3)c12	Mdm2-MdmX inh 71 | Mdm2 MdmX conf 82 | Full FLuc ctr 51
Cc1ccc(C(=O)c2sc(Nc3ccccc3)c(C#N)c2N)cc1	none
CN(CC1CCCN(CCc2ccc(F)cc2)C1)C(=O)CCC(N)=O (configuration not stated)	none
Cn1nc(-c2ccc(OCC(=O)Nc3cccnc3)cc2)c2ccccc2c1=O	Mdm2-MdmX inh 63.7 | Mdm2 MdmX conf inactive
O=S(=O)(c1ccc(-c2cnc(C3CC3)o2)cc1)N1CCN(c2ccccc2)CC1	Mdm2-MdmX inh 59 | Mdm2 MdmX conf inactive
O=C(NC(c1ccccc1)c1ccccc1)c1cccc(S(=O)(=O)NCc2ccccc2)c1	none
C#CCNC(=O)C1CCN(c2ccc(S(=O)(=O)N3CCOCC3)cc2Cl)CC1	none
CC(C)[C@H](NC(N)=O)C(=O)Nc1cccc(S(=O)(=O)N2CCOCC2)c1	none
CCCOCC(O)CCc1n[nH]c(=S)n1-c1ccccc1 (configuration not stated)	none
O=C(NC1CCCC1)c1cccc(S(=O)(=O)N2CCCC2)c1	none
COc1ccccc1N(Cc1ccccc1)S(=O)(=O)c1cccc(C(=O)Nc2ccccn2)c1	Mdm2-MdmX inh 67 | Mdm2 MdmX conf 60 | Full FLuc ctr 91
COc1ccc(C(=O)Nc2ccc(-c3nnn(CC(=O)NCc4ccco4)n3)cc2)cc1	Mdm2-MdmX inh 68 | Mdm2 MdmX conf inactive
Cc1cccn2c(=O)c(C=Nc3ccc(Cl)cc3)c(NCCO)nc12	none
CN1CCc2c(sc(NC(=O)c3ccc([N+](=O)[O-])o3)c2C(N)=O)C1	Mdm2-MdmX inh 94.2 | Mdm2 MdmX conf 88.7 | Full FLuc ctr 55.2
COc1cc(C(=O)Nc2ccc(S(=O)(=O)Nc3nccc(C)n3)cc2)c([N+](=O)[O-])cc1OC	none
CNC(=O)c1c(O)c2cccc3c2n(c1=O)CCC3	Mdm2-MdmX inh 75 | Mdm2 MdmX conf 84 | Full FLuc ctr 47
Cc1ccc(NC(=O)C2CCN(S(=O)(=O)c3cc([N+](=O)[O-])ccc3Cl)CC2)nc1	Mdm2-MdmX inh 70.7 | Mdm2 MdmX conf 55.7 | Full FLuc ctr 42.4

Source: PubChem
